Results on 36 compounds are retold here after ChEMBL document CHEMBL3593210, “Pentamidine analogs as inhibitors of [(3)H]MK-801 and [(3)H]ifenprodil binding to rat brain NMDA receptors” (Bioorg Med Chem, 2015).

Structures are written as SMILES.

The target in assay [1] is Glutamate NMDA receptor. The experiment in a line: Displacement of [3H]-MK-801 from rat cortical membranes NMDA receptor by beta counting analysis in presence of 30 uM spermine. In outline: (§1)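 Membranes from rat frontoparietal cortex and hippocampus, prepared in 50 mM Tris acetate pH 7.0. 5 nM [3H]MK-801 was incubated with membranes (~1 mg wet tissue) for 3 h at 23 °C in 10 mM Tris acetate pH 7.0 with 10 µM glutamate and glycine, in triplicate, with or without 30 µM spermine. Compounds were tested at 3–4 concentrations. Nonspecific binding was set with 100 µM (S)-ketamine. Bound ligand was filtered and scintillation-counted. Spermine sensitivity = IC50 (with spermine)/IC50 (without).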

Assay [2] concerns the target Glutamate NMDA receptor. The experiment in a line: Displacement of [3H]-ifenprodil from rat cortical membranes NMDA receptor by beta counting analysis in absence of spermine. (Loss of bound radioactivity is the signal in a displacement assay; it reports binding, not function.)
Assay [3] deals with Glutamate NMDA receptor. The experiment in a line: Displacement of [3H]-MK-801 from rat cortical membranes NMDA receptor by beta counting analysis in absence of spermine. In a few lines:
as §1

Assay [4] addresses Glutamate NMDA receptor (Rattus norvegicus) (UniProt P35439+Q00959+Q00960+Q00961+Q62645+Q8VHN2+Q9R1M7). The experiment in a line: Ratio of IC50 for displacement of [3H]-MK-801 from rat cortical membranes NMDA receptor in presence of 30 uM spermine to IC50 for displacement of [3H]-MK-801 from rat cortical membranes NMDA receptor in absence of 30 spermine. In outline: as §1

In the case of `N=C(N)c1ccc(OC(=O)c2ccc(C(=O)Oc3ccc(C(=N)N)cc3)cc2)cc1` [BIS(4-CARBAMIMIDOYLPHENYL)TEREPHTHALATE], the IC50 (in general, the midpoint of a concentration-inhibition curve) on Glutamate NMDA receptor [1] was found to be 46.6 µM; at Glutamate NMDA receptor [2], 27 µM; at Glutamate NMDA receptor [3], 10.8 µM. Also, the Ratio IC50 in assay [4] was found to be 3.98.

Turning to `N=C(N)c1ccc(N2CCN(c3ccc(C(=N)N)cc3)CC2)cc1`, the results for the 50% inhibitory concentration (IC50) at Glutamate NMDA receptor [1], at Glutamate NMDA receptor [2] and at Glutamate NMDA receptor [3] were 70.7 µM, 17 µM and 3.08 µM, respectively. The Ratio IC50 in assay [4] came out at 26.2.

Take `CN(CCCN(C)c1ccc(C(=N)N)cc1)c1ccc(C(=N)N)cc1`: the results for the concentration for half-maximal inhibition (IC50) on Glutamate NMDA receptor [1], on Glutamate NMDA receptor [2] and on Glutamate NMDA receptor [3] were 24.7 µM, 31.2 µM and 1.84 µM, respectively. The Ratio IC50 in assay [4] was determined as 14.7.

Take `CN(CCN(C)c1ccc(C(=N)N)cc1)c1ccc(C(=N)N)cc1`: the results for the 50% inhibitory concentration (IC50) at Glutamate NMDA receptor [1], at Glutamate NMDA receptor [2] and at Glutamate NMDA receptor [3] were 54.5 µM, 16.9 µM and 2.71 µM, respectively. For the same compound, in assay [4], the Ratio IC50 stood at 20.9.

For `NCCCCCCCCCCCCN`, the IC50 at Glutamate NMDA receptor [1] is 245 µM; on Glutamate NMDA receptor [2], 960 µM. Besides, the Ratio IC50 in assay [4] is 32.9.

As for `NCCCCCCCCc1ccc(CCCCN)s1`, the values for the IC50 on Glutamate NMDA receptor [1], on Glutamate NMDA receptor [2] and at Glutamate NMDA receptor [3] were 6.1 µM, 49.3 µM and 0.52 µM, respectively. Moreover, the Ratio IC50 in assay [4] was 15.1.

As for `N=C(N)c1ccc(N2CCCN(c3ccc(C(=N)N)cc3)CC2)cc1`, the IC50 at Glutamate NMDA receptor [1] came out at 5.47 µM; at Glutamate NMDA receptor [2] it was 19.1 µM; at Glutamate NMDA receptor [3], 0.25 µM. Also, the Ratio IC50 in assay [4] was found to be 20.4.

Turning to `N=C(N)c1ccc(OCc2ccccc2COc2ccc(C(=N)N)cc2)cc1`, the IC50 at Glutamate NMDA receptor [1] stood at 5.54 µM; at Glutamate NMDA receptor [2], 1.42 µM; at Glutamate NMDA receptor [3] it was 1.46 µM. The Ratio IC50 in assay [4] was found to be 4.

For the compound `Cc1ccc(S(=O)(=O)N(CCOc2ccc(C(=N)N)cc2)CCOc2ccc(C(=N)N)cc2)cc1`, the IC50 was determined as 1.32 µM at Glutamate NMDA receptor [1], 0.41 µM on Glutamate NMDA receptor [2] and 0.24 µM at Glutamate NMDA receptor [3]. Besides, the Ratio IC50 in assay [4] came out at 6.28.

Turning to `N=C(N)c1ccc(NCCCNc2ccc(C(=N)N)cc2)cc1`, the IC50 at Glutamate NMDA receptor [1] came out at 148 µM; at Glutamate NMDA receptor [2] it was 77.7 µM; at Glutamate NMDA receptor [3], 10 µM. The Ratio IC50 in assay [4] was found to be 17.

Take `CN(CCNc1ccc(C(=N)N)cc1)c1ccc(C(=N)N)cc1`: the IC50 amounted to 85.3 µM at Glutamate NMDA receptor [1], 7.14 µM at Glutamate NMDA receptor [2] and 3.18 µM on Glutamate NMDA receptor [3]. Also, in assay [4], the Ratio IC50 came out at 30.2.

For the compound `CC(C)NC(=N)c1ccc(NC(=O)c2cccc(C(=O)Nc3ccc(C(=N)NC(C)C)cc3)n2)cc1`, the IC50 amounted to 74.9 µM on Glutamate NMDA receptor [1], 49.4 µM at Glutamate NMDA receptor [2] and 6.94 µM at Glutamate NMDA receptor [3]. For the same compound, the Ratio IC50 in assay [4] is 10.8.

With `N=C(N)c1ccc(NCCCCNc2ccc(C(=N)N)cc2)cc1`, the IC50 on Glutamate NMDA receptor [1] worked out at 84.2 µM; on Glutamate NMDA receptor [3], 4.55 µM. For the same compound, the Ratio IC50 in assay [4] came out at 17.2.

As to `NC(N)=NCCCCN=C(N)N` [ARCAINE], the half-inhibitory concentration (IC50) on Glutamate NMDA receptor [1] stood at 196 µM; at Glutamate NMDA receptor [2], 24.4 µM; at Glutamate NMDA receptor [3], 4.6 µM.

`N=C(NC1CCCC1)c1ccc(N2CCN(c3ccc(C(=N)NC4CCCC4)cc3)CC2)cc1`: the concentration for half-maximal inhibition (IC50) on Glutamate NMDA receptor [1] worked out at 159 µM; at Glutamate NMDA receptor [3], 9.25 µM. The Ratio IC50 in assay [4] is 19.3.

On to `N=C(N)c1ccc(-c2ccc(-c3ccc(C(=N)N)s3)s2)s1`, for which the IC50 at Glutamate NMDA receptor [1] was found to be 6.76 µM; at Glutamate NMDA receptor [3], 5.34 µM. Besides, in assay [4], the Ratio IC50 turned out to be 1.5.

For `N=C(N)c1ccc(C(=O)Nc2cccc(NC(=O)c3ccc(C(=N)N)cc3)n2)cc1`, the half-maximal inhibitory concentration (IC50) at Glutamate NMDA receptor [1] came to 233 µM; at Glutamate NMDA receptor [3], 125 µM. In addition, in assay [4], the Ratio IC50 turned out to be 1.85.

Regarding `N=C(N)c1ccc(NC(=O)c2ccc(C(=O)Nc3ccc(C(=N)N)cc3)o2)cc1`, the figures for the half-inhibitory concentration (IC50) at Glutamate NMDA receptor [1] and on Glutamate NMDA receptor [3] were 153 µM and 152 µM, respectively. Besides, the Ratio IC50 in assay [4] is 1.01.

Regarding `N=C(N)c1ccc(NC(=O)CCCCCCC(=O)Nc2ccc(C(=N)N)cc2)cc1`, the results for the IC50 on Glutamate NMDA receptor [1] and on Glutamate NMDA receptor [3] were 170 µM and 22.9 µM, respectively. Besides, in assay [4], the Ratio IC50 was determined as 7.25.

Turning to `N=C(N)c1ccc(-c2ccc(-c3ccc(C(=N)N)cc3)o2)cc1` [FURAMIDINE], the results for the IC50 at Glutamate NMDA receptor [1] and on Glutamate NMDA receptor [3] were 7.48 µM and 4.23 µM, respectively. Moreover, in assay [4], the Ratio IC50 amounted to 2.37.

As to `N=C(NCCO)c1ccc(N2CCCN(c3ccc(/C(N)=N/CCO)cc3)CC2)cc1`, the 50% inhibitory concentration (IC50) came to 324 µM on Glutamate NMDA receptor [1] and 9.44 µM at Glutamate NMDA receptor [3]. Moreover, the Ratio IC50 in assay [4] was found to be 35.7.

`CCCC/N=C(/N)c1ccc(N2CCN(c3ccc(/C(N)=N\CCCC)cc3)CC2)cc1`: the half-inhibitory concentration (IC50) at Glutamate NMDA receptor [1] was found to be 139 µM; on Glutamate NMDA receptor [3], 10.3 µM. In addition, in assay [4], the Ratio IC50 was 16.

In the case of `N=C(N)c1ccc(-c2ccc(-c3ccc(C(=N)N)cc3)s2)cc1`, the values for the IC50 on Glutamate NMDA receptor [1] and on Glutamate NMDA receptor [3] were 17.7 µM and 6.68 µM, respectively. The Ratio IC50 in assay [4] came out at 2.61.

Take `N=C(N)c1ccc(-c2ccc(-c3ccc(C(=N)N)cc3)c(F)c2)cc1`: the values for the IC50 at Glutamate NMDA receptor [1] and on Glutamate NMDA receptor [3] were 34.2 µM and 9.9 µM, respectively. In addition, the Ratio IC50 in assay [4] amounted to 4.63.

With `c1cc(N2CCCN(c3ccc(C4=NCCCN4)cc3)CC2)ccc1C1=NCCCN1`, the results for the IC50 on Glutamate NMDA receptor [1] and at Glutamate NMDA receptor [3] were 143 µM and 12.8 µM, respectively. Besides, the Ratio IC50 in assay [4] was 11.7.

For `CC(C)NC(=N)c1ccc(NC(=O)c2ccc(C(=O)Nc3ccc(C(=N)NC(C)C)cc3)o2)cc1`, the IC50 at Glutamate NMDA receptor [1] is 174 µM; on Glutamate NMDA receptor [3], 10.6 µM. Besides, the Ratio IC50 in assay [4] was found to be 16.9.

For `N=C(N)c1ccc(-c2ccc(-c3ccc(-c4ccc(C(=N)N)cc4)nc3)cn2)cc1`, the values for the half-inhibitory concentration (IC50) on Glutamate NMDA receptor [1] and on Glutamate NMDA receptor [3] were 30 µM and 26.8 µM, respectively. Also, in assay [4], the Ratio IC50 turned out to be 1.24.

For the compound `C/N=C(\N)c1ccc(-c2ccc(-c3ccc(/C(N)=N/C)cc3)o2)cc1`, the figures for the IC50 on Glutamate NMDA receptor [1] and at Glutamate NMDA receptor [3] were 24 µM and 6.97 µM, respectively. Moreover, in assay [4], the Ratio IC50 came to 3.47.

Consider `CC(C)/N=C(\N)c1ccc(N2CCCN(c3ccc(/C(N)=N/C(C)C)cc3)CC2)cc1`, for which the IC50 on Glutamate NMDA receptor [1] was 389 µM; on Glutamate NMDA receptor [3], 17.7 µM. In assay [4], the Ratio IC50 is 25.3.

As to `CC(C)/N=C(/N)c1ccc(N2CCN(c3ccc(/C(N)=N\C(C)C)cc3)CC2)cc1`, the figures for the IC50 at Glutamate NMDA receptor [1] and at Glutamate NMDA receptor [3] were 544 µM and 21.4 µM, respectively. Besides, the Ratio IC50 in assay [4] came out at 32.9.

As for `c1cc(N2CCN(c3ccc(C4=NCCN4)cc3)CC2)ccc1C1=NCCN1`, the IC50 stood at 106 µM at Glutamate NMDA receptor [1] and 6.43 µM at Glutamate NMDA receptor [3]. In addition, the Ratio IC50 in assay [4] is 15.1.

Regarding `N=C(N)c1ccc(NCCCCCCCNc2ccc(C(=N)N)cc2)cc1`, the values for the IC50 on Glutamate NMDA receptor [1] and at Glutamate NMDA receptor [3] were 25.4 µM and 4.67 µM, respectively. The Ratio IC50 in assay [4] came to 5.37.

As for `CC(C)(C)/N=C(\N)c1ccc(N2CCCN(c3ccc(/C(N)=N/C(C)(C)C)cc3)CC2)cc1`, the IC50 stood at 562 µM on Glutamate NMDA receptor [1] and 34.6 µM at Glutamate NMDA receptor [3]. Further, the Ratio IC50 in assay [4] came out at 16.8.

With `N=C(N)c1ccc(NC(=O)CCCCCCCCCCC(=O)Nc2ccc(C(=N)N)cc2)cc1`, the figures for the IC50 on Glutamate NMDA receptor [1] and at Glutamate NMDA receptor [3] were 27.7 µM and 9.63 µM, respectively. In assay [4], the Ratio IC50 came to 2.98.

In the case of `N=C(N)c1ccc(NC(=O)c2ccc(C(=O)Nc3ccc(C(=N)N)cc3)cc2)cc1`, the half-inhibitory concentration (IC50) on Glutamate NMDA receptor [1] is 52.9 µM; at Glutamate NMDA receptor [3], 53.9 µM. Also, in assay [4], the Ratio IC50 came out at 0.96.

As for `N=C(NC1CC1)c1ccc(N2CCN(c3ccc(C(=N)NC4CC4)cc3)CC2)cc1`, the IC50 is 466 µM at Glutamate NMDA receptor [1] and 19.4 µM on Glutamate NMDA receptor [3]. The Ratio IC50 in assay [4] amounted to 21.8.
